Measured values reported in ChEMBL document CHEMBL2434958, “Identification of a novel series of orexin receptor antagonists with a distinct effect on sleep architecture for the treatment of insomnia” (J Med Chem, 2013).
Activity calls are given as the source filed them. The calls are words filed in the database; no cut-off is given here.

Assays:
Mus musculus [1] = experiment: Induction of sleep in C57BL/6 mouse assessed as increase in total sleep time at 50 mg/kg, po measured during first 4 hrs by EEG/EMG analysis relative to vehicle-treated control
Orexin receptor type 2 = molecular target: T1, Orexin receptor type 2 (Mus musculus, UniProt P58308); experiment: Antagonist activity at mouse OX2 receptor expressed in HEK cells assessed as inhibition of orexin A-induced Ca2+ accumulation after 1 hr by Fluo-4-AM staining-based FLIPR assay; type: functional, cell-based, HEK293
T1 sequence (P58308 whole entry): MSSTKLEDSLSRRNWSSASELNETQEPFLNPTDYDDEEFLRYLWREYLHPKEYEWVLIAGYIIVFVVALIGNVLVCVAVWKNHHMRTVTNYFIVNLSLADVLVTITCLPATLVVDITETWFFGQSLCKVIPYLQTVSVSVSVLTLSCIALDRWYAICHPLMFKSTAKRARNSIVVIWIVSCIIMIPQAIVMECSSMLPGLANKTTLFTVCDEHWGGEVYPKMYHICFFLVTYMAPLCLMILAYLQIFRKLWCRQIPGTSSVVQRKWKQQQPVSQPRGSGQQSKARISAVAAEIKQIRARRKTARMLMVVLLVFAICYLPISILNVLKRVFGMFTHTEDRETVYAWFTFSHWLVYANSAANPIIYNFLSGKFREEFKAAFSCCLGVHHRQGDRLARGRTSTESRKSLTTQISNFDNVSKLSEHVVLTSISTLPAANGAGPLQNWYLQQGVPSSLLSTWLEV

Mus musculus [2] = experiment: Induction of sleep in C57BL/6 mouse assessed as increase in rapid eye movement at 50 mg/kg, po measured during 4 hrs by EEG/EMG analysis relative to vehicle-treated control; type: functional, organism-based; parameters: dose 50 mg/kg
Summary of the method: (§1)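 Male C57Bl/6 mice with implanted cortical EEG screw electrodes and EMG, recovered 2 weeks, 12 h/12 h light/dark cycle. Crossover: vehicle (0.5% methylcellulose, 10 mL/kg po) on day 2, compound po on day 3, each given 5–15 min before lights-off. 23 h recordings; EEG filtered 0.3–30 Hz, EMG 5–30 Hz; 10 s epochs scored as wake, NREM or REM from EEG/EMG and infrared motility.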

Brain [3] = experiment: Fraction unbound in C57BL/6 mouse brain at 50 mg/kg, po after 1 hr by LC-MS/MS analysis; type: ADME, organism-based; parameters: dose 50 mg/kg, route oral; conditions: in vivo
Summary of the method: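 Unbound fraction assessed in mouse brain homogenate by a slightly adapted literature method, measured separately from the dosed animals. Free brain level obtained by multiplying fraction unbound by brain concentration from the 50 mg/kg po satellite group at 60 min. Mean ± SD, n = 3.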

Mus musculus [4] = experiment: Effect on locomotion in C57BL/6 mouse assessed as reduction of motility at 50 mg/kg, po measured up to 4 hrs; type: functional, organism-based; parameters: dose 50 mg/kg
Summary of the method: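 Mice habituated, then dosed orally immediately before lights-off (15:00, start of active phase); vehicle 0.5% methylcellulose in water. Inactivity = any minute with no infrared beam breaks. Per-animal difference between inactivity 15:00–19:00 post-dose and the same 4 h during habituation 24 h earlier. n = 6; one-way ANOVA with Dunnett's test versus vehicle.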

Mus musculus [5] = experiment: Induction of sleep in C57BL/6 mouse assessed as increase in non-rapid eye movement at 50 mg/kg, po measured during 4 hrs by EEG/EMG analysis relative to vehicle-treated control; type: functional, organism-based; parameters: dose 50 mg/kg
Summary of the method: as §1

Mus musculus [6] = experiment: Induction of sleep in C57BL/6 mouse assessed as increased rapid eye movement sleep proportion at 50 mg/kg, po measured during 1 hr by EEG/EMG analysis relative to vehicle-treated control; type: functional, organism-based; parameters: dose 50 mg/kg
Summary of the method: as §1

[7] = molecular target: T2, Orexin/Hypocretin receptor type 1 (Mus musculus, UniProt P58307); experiment: Antagonist activity at mouse OX1 receptor expressed in CHO cells assessed as inhibition of orexin A-induced Ca2+ accumulation after 1 hr by Fluo-4-AM staining-based FLIPR assay; type: functional, cell-based
T2 sequence (P58307 whole entry): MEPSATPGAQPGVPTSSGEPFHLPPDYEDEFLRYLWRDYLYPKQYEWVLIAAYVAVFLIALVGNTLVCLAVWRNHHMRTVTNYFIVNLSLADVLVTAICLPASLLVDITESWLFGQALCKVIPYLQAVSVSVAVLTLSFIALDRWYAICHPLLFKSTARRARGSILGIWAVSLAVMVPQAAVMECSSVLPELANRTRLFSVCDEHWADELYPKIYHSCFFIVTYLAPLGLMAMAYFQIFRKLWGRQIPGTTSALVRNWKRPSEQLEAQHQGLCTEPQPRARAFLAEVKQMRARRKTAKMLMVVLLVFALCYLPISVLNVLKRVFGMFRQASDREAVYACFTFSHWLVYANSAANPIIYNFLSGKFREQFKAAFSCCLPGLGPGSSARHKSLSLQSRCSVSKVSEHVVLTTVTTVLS

Brain [8] = experiment: Drug uptake in C57BL/6 mouse brain at 50 mg/kg after 1 hr by LC-MS/MS analysis; type: ADME, organism-based; parameters: dose 50 mg/kg; conditions: in vivo
Summary of the method: (§2)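 Satellite PK group: oral gavage of 50 mg/kg suspended in 0.5% w/v methylcellulose in water, 10 mL/kg. Blood and brain taken after decapitation at 15 and 60 min post-dose, n = 3 mice per time point, stored at −20 °C. Brain homogenised in 2 mM KH₂PO₄; acetonitrile quench with internal standard; LC/MS/MS against six-level calibration curve. Mean ± SD reported.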

[9] = Drug uptake in C57BL/6 mouse blood at 50 mg/kg after 1 hr by LC-MS/MS analysis; type: ADME, organism-based; parameters: dose 50 mg/kg; conditions: read-out: Drug uptake
Summary of the method: as §2

Cc1ccc(-n2nccn2)c(C(=O)N2CCN(c3nc4cc(Cl)ccc4o3)CC[C@H]2C)c1 [SUVOREXANT]
Activity (Mus musculus [1]): Active | Ki (Orexin receptor type 2): 8.71 nM | Activity (Mus musculus [2]): Active | Fu (Brain [3]): 0.65% | Activity (Mus musculus [4]): Active | Activity (Mus musculus [5]): Active | Activity (Mus musculus [6]): Active | Ki [7]: 1.7 nM | Drug uptake (Brain [8]): 10329 pmol/g | concentration at 1 h [9]: 10.5 µM
